Assay results: ChEMBL document CHEMBL1649480, “Farnesol-induced apoptosis in Candida albicans” (2009)
Calls of active or inactive are those of the source. The rule behind the calls is not given here.

What was measured:
Candida albicans [1] = assay: Induction of apoptosis in Candida albicans SC5314 assessed as cell death level at 100 uM after 3 hrs by Fluorescence analysis; type: functional
In short: (§1)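 Washed, OD600 0.1 SC5314 cells (overnight culture at 30°C in YNB pH 7.0 with 50 mM glucose) exposed 3 h to farnesol, with methanol vehicle and H2O2 controls. Stained 30 min in the dark with a mix of dichlorodihydrofluorescein diacetate, propidium iodide and calcofluor white, then PBS-washed. Confocal imaging; red propidium iodide-stained cells scored as a percentage of all cells.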

Candida albicans [2] = assay: Induction of apoptosis in Candida albicans SC5314 assessed as mitochondrial degradation at 100 uM after 3 hrs by Fluorescence analysis; type: functional
In short: (§2)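 Farnesol-exposed SC5314 (40, 100, 200 μM; methanol control, H2O2 positive control) stained with a MitoPT mitochondrial permeability transition dye per kit instructions. Cells imaged by confocal microscopy: red mitochondrial aggregates in healthy cells, dispersed green signal in apoptotic cells. Percentage of cells with degradation was recorded.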

Candida albicans [3] = assay: Upregulation of Putative mitochondrial […] expression in Candida albicans SC5314 at 200 uM after 24 hrs by MALDI-TOF MS; type: functional, organism-based
In short: (§3)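 SC5314 grown overnight at 30°C, 120 rpm, in yeast nitrogen base (pH 7.0) with 50 mM glucose. Cells were washed in PBS and adjusted to OD600 0.1, then treated 24 h with farnesol from a methanol dilution; controls received methanol. Proteomes of treated and untreated cells were compared by 2-D SDS-PAGE and MALDI-TOF MS, with ProFound searches of the NCBI nonredundant database. Spots changed at least 1.5-fold in three independent experiments were counted.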

Candida albicans [4] = assay: Upregulation of Putative mitochondrial aconitate hydratase expression in Candida albicans SC5314 at 40 uM after 24 hrs by MALDI-TOF MS; type: functional, organism-based; in short: as §3
Candida albicans [5] = assay: Downregulation of S-adenosylmethionine synthase expression in Candida albicans SC5314 at 200 uM after 24 hrs by MALDI-TOF MS; type: functional, organism-based
In short: (§4)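 Overnight YNB-glucose SC5314 culture, PBS-washed, adjusted to OD600 0.1 and treated 24 h with 40 or 200 μM farnesol (methanol in controls). Proteomes were compared with untreated cells by 2D SDS-PAGE and MALDI-TOF MS, searched against NCBI nonredundant database. Spots were counted as changed at ≥1.5-fold in three independent experiments.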

Candida albicans [6] = assay: Induction of ROS accumulation in mitochondria of Candida albicans SC5314 at 100 uM after 3 hrs by Fluorescence analysis; type: functional
In short: (§5)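 Cells were exposed 3 h to 40, 100 or 200 μM farnesol, with methanol control and H2O2 positive control. Washed cells were stained 30 min in the dark with a mix of dichlorodihydrofluorescein diacetate, propidium iodide and calcofluor white, then washed and viewed by confocal microscopy. % green (ROS) cells of all cells was scored, with red (necrotic) cells scored separately.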

Candida albicans [7] = assay: Antiproliferative activity against Candida albicans SC5314 assessed as cell killing after 24 hrs by MTS assay; type: functional
In short: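 SC5314 grown overnight in YNB (pH 7.0) with 50 mM glucose at 30°C, 120 rpm, washed in PBS. Suspensions at 1 × 10⁷ cells/ml exposed to farnesol at final 0, 10, 40, 100, 200, 300 μM for 24 h at 30°C with shaking, with methanol vehicle controls. MTS reagent added for 4 h at 37°C, A490 read, and % killed cells calculated.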

Candida albicans [8] = assay: Induction of apoptosis in Candida albicans SC5314 assessed as cell death level at 200 uM after 3 hrs by Fluorescence analysis; type: functional; in short: as §1
Candida albicans [9] = assay: Induction of apoptosis in Candida albicans SC5314 at 100 uM after 24 hrs by TUNEL assay; type: functional
In short: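 After 24 h in farnesol (40, 100, 200 μM), cells were PBS-washed, fixed in 4% paraformaldehyde (pH 7.4) 1 h at 20°C, and permeabilized 2 min on ice. They were labeled with 9:1 label:enzyme TUNEL mix 1 h at 37°C in the dark and examined by fluorescence microscopy at 515–565 nm. Flow cytometry counted % positive of 30,000 gated cells, gates set by no-enzyme and DNase-treated controls.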

Candida albicans [10] = assay: Downregulation of Glyceraldehyde-3-phosphate dehydrogenase expression in Candida albicans SC5314 at 40 uM after 24 hrs by MALDI-TOF MS; type: functional, organism-based; in short: as §4
Candida albicans [11] = assay: Induction of apoptosis in Candida albicans SC5314 assessed as activation of caspase activity at 200 uM after 3 hrs by Fluorescence analysis; type: functional
In short: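 Active caspases in farnesol-exposed cells (40, 100, 200 μM; methanol control, H2O2 positive control) were detected with a FLICA kit per manufacturer. Cells were examined by confocal microscopy, with green-fluorescing cells counted as caspase-positive and unstained cells as nonapoptotic. Percentage of positive cells was recorded.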

Candida albicans [12] = assay: Upregulation of NADH-cytochrome b5 reductase expression in Candida albicans SC5314 at 200 uM after 24 hrs by MALDI-TOF MS; type: functional, organism-based; in short: as §3
Candida albicans [13] = assay: Upregulation of 6-Phosphogluconate dehydrogenase expression in Candida albicans SC5314 at 40 uM after 24 hrs by MALDI-TOF MS; type: functional, organism-based; in short: as §4
Candida albicans [14] = assay: Downregulation of carboxymethylenebutenolidase expression in Candida albicans SC5314 at 200 uM after 24 hrs by MALDI-TOF MS; type: functional, organism-based; in short: as §4
Candida albicans [15] = assay: Downregulation of Heat shock protein 60 expression in Candida albicans SC5314 at 200 uM after 24 hrs by MALDI-TOF MS; type: functional, organism-based; in short: as §4
Candida albicans [16] = assay: Upregulation of Branched chain amino acid transaminase expression in Candida albicans SC5314 at 40 uM after 24 hrs by MALDI-TOF MS; type: functional, organism-based; in short: as §4
Candida albicans [17] = assay: Upregulation of Alanine/arginine aminopeptidase expression in Candida albicans SC5314 at 40 uM after 24 hrs by MALDI-TOF MS; type: functional, organism-based; in short: as §4
Candida albicans [18] = assay: Upregulation of Alcohol dehydrogenase expression in Candida albicans SC5314 at 40 uM after 24 hrs by MALDI-TOF MS; type: functional, organism-based; in short: as §4
Candida albicans [19] = assay: Upregulation of Phosphoglycerate mutase expression in Candida albicans SC5314 at 200 uM after 24 hrs by MALDI-TOF MS; type: functional, organism-based; in short: as §3
Candida albicans [20] = assay: Induction of apoptosis in Candida albicans SC5314 assessed as mitochondrial degradation at 40 uM after 3 hrs by Fluorescence analysis; type: functional; in short: as §2
Candida albicans [21] = assay: Downregulation of Pyruvate kinase expression in Candida albicans SC5314 at 200 uM after 24 hrs by MALDI-TOF MS; type: functional, organism-based; in short: as §4
Candida albicans [22] = assay: Induction of ROS accumulation in mitochondria of Candida albicans SC5314 at 40 uM after 3 hrs by Fluorescence analysis; type: functional; in short: as §5
Candida albicans [23] = assay: Increase in MCA1 expression in Candida albicans SC5314 at 5 mM after 4 hrs by quantitative PCR analysis
Candida albicans [24] = assay: Upregulation of Putative aspartate aminotransferase expression in Candida albicans SC5314 at 200 uM after 24 hrs by MALDI-TOF MS; type: functional, organism-based; in short: as §3
Candida albicans [25] = assay: Downregulation of NADH:quinone oxidoreductase expression in Candida albicans SC5314 at 200 uM after 24 hrs by MALDI-TOF MS; type: functional, organism-based; in short: as §4

CC(C)=CCC/C(C)=C/CC/C(C)=C/CO [FARNESOL]
Activity (Candida albicans [1]): 20%
Activity (Candida albicans [2]): 93%
Activity (Candida albicans [3]): Active
Activity (Candida albicans [4]): Active
Activity (Candida albicans [5]): Active
Activity (Candida albicans [6]): 80%
Activity (Candida albicans [7]): 60%
Activity (Candida albicans [8]): 35%
Activity (Candida albicans [9]): 10.2%
Activity (Candida albicans [10]): Active
Activity (Candida albicans [11]): 84%
Activity (Candida albicans [12]): Active
Activity (Candida albicans [13]): Active
Activity (Candida albicans [14]): Active
Activity (Candida albicans [15]): Active
Activity (Candida albicans [16]): Active
Activity (Candida albicans [17]): Active
Activity (Candida albicans [18]): Active
Activity (Candida albicans [19]): Active
Activity (Candida albicans [20]): 90%
Activity (Candida albicans [21]): Active
Activity (Candida albicans [22]): 26%
Activity (Candida albicans [23]): Active
Activity (Candida albicans [24]): Active
Activity (Candida albicans [25]): Active
